# Assay results gathered from unrelated publications.
# Compare with care: the assays were run in different laboratories.
# Target: Non-receptor tyrosine-protein kinase TNK1 (TNK1, Homo sapiens, UniProt Q13470)
# Residues used in one study (Q13470 1-666): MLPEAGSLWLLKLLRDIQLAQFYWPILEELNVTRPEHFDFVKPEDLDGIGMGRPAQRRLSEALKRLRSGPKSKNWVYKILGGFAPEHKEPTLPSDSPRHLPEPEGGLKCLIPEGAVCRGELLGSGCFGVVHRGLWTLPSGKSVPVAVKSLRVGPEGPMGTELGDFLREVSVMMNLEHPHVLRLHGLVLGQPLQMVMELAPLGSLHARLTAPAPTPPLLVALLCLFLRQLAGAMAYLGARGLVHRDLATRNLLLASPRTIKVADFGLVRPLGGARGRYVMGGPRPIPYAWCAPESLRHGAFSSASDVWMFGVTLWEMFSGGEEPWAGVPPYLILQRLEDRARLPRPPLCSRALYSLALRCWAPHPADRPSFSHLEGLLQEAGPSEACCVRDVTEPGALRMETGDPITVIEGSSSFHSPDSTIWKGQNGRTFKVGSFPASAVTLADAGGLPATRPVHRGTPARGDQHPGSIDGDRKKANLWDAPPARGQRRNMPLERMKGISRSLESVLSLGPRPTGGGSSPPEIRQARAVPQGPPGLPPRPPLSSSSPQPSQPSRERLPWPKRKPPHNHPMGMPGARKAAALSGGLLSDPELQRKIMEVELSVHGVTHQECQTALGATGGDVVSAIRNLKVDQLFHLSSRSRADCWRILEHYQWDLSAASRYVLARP
Compound,read-out,technique,tested at,remaining binding
COc1cnc(Nc2cccc(S(N)(=O)=O)c2)nc1N1CCN(c2ccccc2)CC1,binding,competition with immobilised ligand,1 µM,98%
O=C(NCCCN1CCOCC1)c1ccc(Nc2ncc(Cl)c(-c3ccc(Cl)s3)n2)cc1,binding,competition with immobilised ligand,1 µM,36%
COc1cc(-c2cn(C3CCc4c(F)cccc4N(CC(F)(F)F)C3=O)nn2)ccc1-n1cnc(C)c1 (stereo not shown),cell-free assay,competition with immobilised ligand,1 µM,100%
C[C@@H](c1ccc(-n2cnc3c(N)ncnc32)cc1)N1CCc2nn(C)c(Cc3ccccc3)c2C1=O,binding,competition with immobilised ligand,0.1 µM,47%
CC(C)CC(=O)N1CCc2nc(-c3ccc(Br)cc3)nc(N(C)Cc3ccccc3)c2C1,cell-free assay,competition with immobilised ligand,0.1 µM,100%
C[C@H]1CCN(c2nccc(-c3cnn4ncccc34)n2)C1,binding,,1 µM,100%
CCN1CCN(Cc2ccc(C(=O)Nc3ccc(C)c(Oc4ccc5c(c4)CC(=O)N5)c3)cc2C(F)(F)F)CC1,binding,competition with immobilised ligand,1 µM,100%
Cc1c[nH]c2nccc(Oc3c(F)cc(Nc4cc(Cl)nc(N)n4)cc3F)c12,cell-free assay,competition with immobilised ligand,0.1 µM,100%
c1cncc(-c2cccc(Nc3nccc(NC4CCCCC4)n3)c2)c1,binding,competition with immobilised ligand,10 µM,40%
CN(C)c1ncc(F)c(-c2cnn3ncccc23)n1,binding,,1 µM,100%
O=C(Nc1c[nH]nc1C(=O)NC1CCNCC1)c1cc(F)cc(F)c1,binding,competition with immobilised ligand,1 µM,38%
CN(c1nccc(-c2cnn3ncccc23)n1)C1CC1,binding,,1 µM,84%
COc1cnc(Nc2cccc(S(N)(=O)=O)c2)nc1N1CCN(c2ccccc2)C(=O)C1,binding,competition with immobilised ligand,1 µM,100%
N[C@H]1CCN(c2nccc(-c3cnn4ncccc34)n2)C1,binding,,1 µM,0%
O=C(Nc1cccnn1)N1CCC(=Cc2cccc(Oc3ccc(C(F)(F)F)cn3)c2)CC1,cell-free assay,competition with immobilised ligand,1 µM,98%
O=C(NCCCN1CCOCC1)c1ccc(Nc2nccc(-c3cc4ccccc4s3)n2)cc1,binding,competition with immobilised ligand,1 µM,41%
C[C@@H](c1cccc(C#N)c1)n1cc(Cl)cc(C(N)=O)c1=N,cell-free assay,competition with immobilised ligand,1 µM,94%
Cc1cnn2ncc(-c3ccnc(N(C)C)n3)c2c1,binding,,1 µM,98%
CC1=C(C#N)C(c2ccc3c(c2)c(NC(=O)c2ccccc2C)nn3C)C(C#N)=C(C)N1,cell-free assay,competition with immobilised ligand,1 µM,76%
Cc1cnc(Nc2ccc(C(=O)N3CCC(N4CCCC4)CC3)cc2)nc1-c1cc2ccccc2s1,binding,competition with immobilised ligand,1 µM,13%
CN1CCN(c2cnc3c(C4CCN(C(=O)c5ccc(OC(F)(F)F)cc5N)CC4)ncnc3c2)CC1,cell-free assay,competition with immobilised ligand,1 µM,100%
F[C@@H]1CCN(c2nccc(-c3cnn4ncccc34)n2)C1,binding,,1 µM,87%
